The values below come from ChEMBL document CHEMBL2203171, “The use of small molecule probes to study spatially separated stimulus-induced signaling pathways” (Bioorg Med Chem Lett, 2012).

Calls of active or inactive are those of the source. No cut-off for these calls is given here.

Type in all cases: cell-based
The target in test [1] is T1, Interleukin-1 receptor type 1 (Mus musculus) (UniProt P13504).
T1 sequence (whole entry): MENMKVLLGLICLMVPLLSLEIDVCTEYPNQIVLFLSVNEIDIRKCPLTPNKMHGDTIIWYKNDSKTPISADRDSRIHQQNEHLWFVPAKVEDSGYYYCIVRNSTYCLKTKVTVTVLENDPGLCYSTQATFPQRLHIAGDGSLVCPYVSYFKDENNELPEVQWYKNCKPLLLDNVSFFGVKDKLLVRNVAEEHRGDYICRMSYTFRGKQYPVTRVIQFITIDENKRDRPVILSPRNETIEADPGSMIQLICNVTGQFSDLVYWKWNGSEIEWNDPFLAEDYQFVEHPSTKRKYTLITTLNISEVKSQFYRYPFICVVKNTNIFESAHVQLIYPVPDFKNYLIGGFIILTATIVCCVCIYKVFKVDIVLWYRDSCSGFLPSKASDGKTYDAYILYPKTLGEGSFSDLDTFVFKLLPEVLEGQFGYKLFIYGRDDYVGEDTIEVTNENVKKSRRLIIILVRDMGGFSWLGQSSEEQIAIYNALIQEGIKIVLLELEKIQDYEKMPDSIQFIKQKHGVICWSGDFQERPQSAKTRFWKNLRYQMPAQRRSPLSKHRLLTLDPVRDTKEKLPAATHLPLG
The test can be described thus: Inhibition of MyD88 recruitment to IL-1R in C57BL/6 mouse BMDM cells assessed as inhibition of IL1-induced p38 MAPK activity up to 90 mins. A digest of the protocol:
(§1)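 Bone marrow macrophages from C57BL/6 mice, grown in 70% growth medium (DMEM, 10% FBS) plus 30% L929-conditioned medium and given fresh medium 12-14 h before stimulation. Stimuli: IL-1 40 ng/ml, HKSA ~10^8 cfu/ml, pI:pC 50 μg/ml or CpG 10 μg/ml, ± compound at 10 μM (final) added from a 200x DMSO stock. IκBα and p38 profiled by immunoblot. Three independent experiments, quantitated and normalized.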

In test [2] the target is T1, Interleukin-1 receptor type 1 (Mus musculus). Kind of test: Inhibition of MyD88 recruitment to IL-1R in C57BL/6 mouse BMDM cells assessed as inhibition of IL-1-induced IkappaBalpha phosphorylation up to 90 mins by Western blot analysis. A digest of the protocol:
as §1

Test [3] has as its target T2, Inhibitor of nuclear factor kappa-B kinase subunit beta (Mus musculus) (UniProt O88351).
T2 sequence (whole entry): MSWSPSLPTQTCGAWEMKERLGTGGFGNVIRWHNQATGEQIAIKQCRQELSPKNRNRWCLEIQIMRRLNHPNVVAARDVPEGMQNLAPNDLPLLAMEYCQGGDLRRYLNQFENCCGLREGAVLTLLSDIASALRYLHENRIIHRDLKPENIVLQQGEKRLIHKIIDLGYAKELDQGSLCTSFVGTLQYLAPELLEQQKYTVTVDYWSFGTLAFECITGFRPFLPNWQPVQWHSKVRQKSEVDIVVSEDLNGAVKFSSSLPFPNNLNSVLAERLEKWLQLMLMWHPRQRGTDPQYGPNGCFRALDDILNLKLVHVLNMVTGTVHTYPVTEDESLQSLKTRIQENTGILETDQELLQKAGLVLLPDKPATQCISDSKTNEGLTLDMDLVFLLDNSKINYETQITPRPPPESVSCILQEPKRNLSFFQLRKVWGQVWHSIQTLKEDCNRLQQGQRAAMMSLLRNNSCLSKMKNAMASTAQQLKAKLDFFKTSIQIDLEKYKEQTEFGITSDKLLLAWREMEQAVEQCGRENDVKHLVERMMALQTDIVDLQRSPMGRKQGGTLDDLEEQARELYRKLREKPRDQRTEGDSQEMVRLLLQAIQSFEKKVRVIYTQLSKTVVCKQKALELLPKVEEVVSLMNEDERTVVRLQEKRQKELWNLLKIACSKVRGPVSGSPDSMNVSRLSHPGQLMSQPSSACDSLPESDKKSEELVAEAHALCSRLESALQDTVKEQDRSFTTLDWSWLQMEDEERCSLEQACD
The test can be described thus: Inhibition of IKKbeta in C57BL/6 mouse BMDM cells assessed as inhibition of TNFalpha-induced MCP1 […] at 25 uM by Northern blot analysis.

Test [4] deals with T2, Inhibitor of nuclear factor kappa-B kinase subunit beta (Mus musculus). The test can be described thus: Inhibition of IKKbeta in C57BL/6 mouse BMDM cells assessed as inhibition of LPS-induced RelA phosphorylation at 25 uM after 5 mins by Western blot analysis. A digest of the protocol: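 C57BL/6 marrow-derived macrophages were cultured in 70% growth medium/30% L929-conditioned medium and refreshed 12-14 h before stimulation. Stimuli were TNF 40 ng/ml or LPS 100 ng/ml, ± compound at 25 μM from a 200x DMSO stock. Western blots tracked IKK, p38, IκBα and phospho-RelA. Results from three independent experiments were quantitated and normalized.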
Background: A western blot detects proteins with antibodies after separation by electrophoresis.

Test [5] shares this target. Kind of test: Inhibition of IKKbeta in C57BL/6 mouse BMDM cells assessed as inhibition of TNFalpha-induced IkappaBalpha phosphorylation at 50 uM up to 90 mins by Western blot analysis.

For `O=C(CCCCCN1C(=O)C=CC1=O)Oc1ccc2cc(C(C(=O)NCc3ccccc3)N(C(=O)Cc3ccc4c(c3)OCO4)C3CC3)ccc2c1` (stereo not given), the inhibition result in test [1], in test [3] and in test [5] was “inactive” each time. Moreover, the inhibition result in test [2] and in test [4] was “Active” in each case.
